The source made the active and inactive calls. The calls are words filed in the database; no cut-off is given here.
Assays:
[1] = target: T1, Protein disulfide-isomerase (Homo sapiens, UniProt P07237); experiment: Inhibition of recombinant human wild-type N-terminal His-tagged PDIA1 expressed in Escherichia coli strain BL21(DE3) assessed as ratio of Kinact to Ki using bovine insulin as substrate preincubated for 5 to 60 mins followed by substrate addition; conditions: time min 5-60
In short: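 Activity measured in PDI reductase assay (insulin substrate, absorbance followed over time) at several inhibitor concentrations and preincubation times of 5 to 60 minutes; kinact/KI derived from concentration- and time-dependent inhibition curves.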
Target sequence in this assay (P07237 18-508 limits assumed): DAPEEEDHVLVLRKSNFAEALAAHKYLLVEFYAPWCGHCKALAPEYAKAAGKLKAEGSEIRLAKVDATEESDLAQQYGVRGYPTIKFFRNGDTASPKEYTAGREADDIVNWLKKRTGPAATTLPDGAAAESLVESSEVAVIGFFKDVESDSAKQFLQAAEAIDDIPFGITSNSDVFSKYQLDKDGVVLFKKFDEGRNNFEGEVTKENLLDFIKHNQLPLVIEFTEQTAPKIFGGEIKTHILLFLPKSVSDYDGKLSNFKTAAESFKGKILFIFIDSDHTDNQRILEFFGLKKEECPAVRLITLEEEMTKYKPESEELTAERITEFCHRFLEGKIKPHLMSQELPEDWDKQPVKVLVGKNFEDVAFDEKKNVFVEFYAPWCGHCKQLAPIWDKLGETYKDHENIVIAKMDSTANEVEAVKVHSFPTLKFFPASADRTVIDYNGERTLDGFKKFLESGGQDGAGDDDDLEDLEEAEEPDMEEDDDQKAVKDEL

[2] = target: T1, Protein disulfide-isomerase; experiment: Inhibition of recombinant human wild-type N-terminal His-tagged PDIA1 expressed in Escherichia coli strain BL21(DE3) at 10 uM using bovine insulin as substrate preincubated for 1 hr followed by substrate addition in presence of N-acetyl cysteine
In short: (§1)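 Compound incubated with N-acetyl cysteine before addition to the PDI reductase assay with PDIA1, at a final compound concentration of 10 μM.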
Target sequence in this assay (P07237 18-508 limits assumed): as above

[3] = target: T1, Protein disulfide-isomerase; experiment: Binding affinity to recombinant human wild-type N-terminal His-tagged PDIA1 expressed in Escherichia coli strain BL21(DE3) assessed as change in melting temperature at 100 uM by ROX dye based thermal shift assay
Target sequence in this assay (P07237 18-508 limits assumed): as above

[4] = target: T1, Protein disulfide-isomerase; experiment: Inhibition of recombinant human wild-type N-terminal His-tagged PDIA1 expressed in Escherichia coli strain BL21(DE3) at 10 uM using bovine insulin as substrate preincubated for 1 hr followed by substrate addition in presence of glutathione
In short: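 Glutathione added to the PDI reaction buffer before 10 μM compound; screening done with 5 mM GSH, reductase assay DTT at 500 μM.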
Target sequence in this assay (P07237 18-508 limits assumed): as above

[5] = system: Protein disulfide-isomerase (Homo sapiens), P07237 [H256A]; experiment: Inhibition of recombinant human wild-type N-terminal His-tagged PDIA1 H256A mutant expressed in Escherichia coli strain BL21(DE3) using bovine insulin as substrate preincubated for 1 hr followed by substrate addition
[6] = system: MIA PaCa-2; experiment: Cytotoxicity against human MIA PaCa-2 cells assessed as growth inhibition at 30 uM measured after 72 hrs by MTT assay relative to control; type: functional; conditions: read-out: GI
In short: (§2)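 Single-concentration screen: percent inhibition of cell growth at 30 μM in U-87 MG and MIA PaCa-2 cells by MTT.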

[7] = system: U-87 MG; experiment: Cytotoxicity against human U-87 MG cells assessed as growth inhibition measured after 72 hrs by MTT assay; type: functional, cell-based, U-87MG ATCC
In short: (§3)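 IC50 from dose-response curves; PDI reductase assay for enzyme, MTT in U-87 MG cells for cytotoxicity; mean ± SD of at least three independent experiments.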

[8] = target: T1, Protein disulfide-isomerase; experiment: Inhibition of recombinant human wild-type N-terminal His-tagged PDIA1 expressed in Escherichia coli strain BL21(DE3) using bovine insulin as substrate preincubated for 1 hr followed by substrate addition; in short: as §3
Target sequence in this assay (P07237 whole entry): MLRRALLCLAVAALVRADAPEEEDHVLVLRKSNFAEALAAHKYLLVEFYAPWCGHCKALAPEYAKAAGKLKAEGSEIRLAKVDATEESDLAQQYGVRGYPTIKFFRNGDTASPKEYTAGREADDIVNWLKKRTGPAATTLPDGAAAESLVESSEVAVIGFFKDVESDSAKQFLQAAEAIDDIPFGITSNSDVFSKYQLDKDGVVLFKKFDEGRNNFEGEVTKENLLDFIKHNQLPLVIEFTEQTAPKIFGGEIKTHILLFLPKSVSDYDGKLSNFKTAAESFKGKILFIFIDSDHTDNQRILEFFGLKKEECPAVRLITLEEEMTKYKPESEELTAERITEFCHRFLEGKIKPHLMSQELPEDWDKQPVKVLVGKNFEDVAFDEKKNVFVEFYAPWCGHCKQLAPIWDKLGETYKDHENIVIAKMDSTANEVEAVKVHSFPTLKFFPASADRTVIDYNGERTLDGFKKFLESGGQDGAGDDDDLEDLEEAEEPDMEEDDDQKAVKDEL

[9] = target: T1, Protein disulfide-isomerase; experiment: Irreversible inhibition of recombinant human wild-type N-terminal His-tagged PDIA1 expressed in Escherichia coli strain BL21(DE3) at 400 uM using bovine insulin as substrate preincubated for 30 mins followed by 100-fold dilution substrate addition further incubated for 1 hr and subsequent substrate addition; conditions: time 1.5 hrs
Target sequence in this assay (P07237 18-508 limits assumed): as the sequence (P07237 18-508 limits assumed) above

[10] = system: U-87 MG; experiment: Cytotoxicity against human U-87 MG cells assessed as growth inhibition at 30 uM measured after 72 hrs by MTT assay relative to control; type: functional, U-87MG ATCC; conditions: read-out: GI; in short: as §2
[11] = target: T1, Protein disulfide-isomerase; experiment: Displacement of PACMA57 from recombinant human wild-type N-terminal His-tagged PDIA1 expressed in Escherichia coli strain BL21(DE3) at 100 uM measured after overnight incubation by gel-based imaging analysis
Target sequence in this assay (P07237 18-508 limits assumed): as above

[12] = target: T1, Protein disulfide-isomerase; experiment: Inhibition of recombinant human wild-type N-terminal His-tagged PDIA1 expressed in Escherichia coli strain BL21(DE3) at 40 uM using bovine insulin as substrate preincubated for 1 hr followed by substrate addition relative to control
[13] = target: T1, Protein disulfide-isomerase; experiment: Displacement of ANS from recombinant human wild-type N-terminal His-tagged PDIA1 expressed in Escherichia coli strain BL21(DE3) at 100 uM measured after 1 hr by fluorescence assay
[14] = target: T1, Protein disulfide-isomerase; experiment: Inhibition of recombinant human wild-type N-terminal His-tagged PDIA1 expressed in Escherichia coli strain BL21(DE3) at 10 uM using bovine insulin as substrate […]; in short: as §1
[15] = system: U-87 MG; experiment: Inhibition of colony formation in BSO-treated human U-87 MG cells at 0.3 to 3 uM measured after 10 to 14 days by crystal violet staining based assay; type: functional, cell-based; conditions: U-87MG ATCC, dose microM 0.3-3, time day 10-14
In short: (§4)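 U-87 MG cells pretreated with BSO for 24 hours before compound addition; read-out by colony formation assay.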

[16] = target: T1, Protein disulfide-isomerase; experiment: Binding affinity to recombinant human wild-type N-terminal His-tagged PDIA1 expressed in Escherichia coli strain BL21(DE3) assessed as increase in protein mass at 100 uM measured after 30 mins in presence of GSTO1 and GRP78 by Q-TOF MS analysis relative to control
In short: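 100 μM compound incubated 30 min with a mix of 10 μM PDI, 10 μM GSTO1 and 10 μM GRP78 (GRP78 as non-specific binding control); protein masses read by QTOF MS before/after.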

[17] = target: T1, Protein disulfide-isomerase; experiment: Inhibition of recombinant human wild-type N-terminal His-tagged PDIA1 expressed in Escherichia coli strain BL21(DE3) at 10 uM using bovine insulin as substrate preincubated for 1 hr followed by substrate addition in absence of glutathione
[18] = system: U-87 MG; experiment: Inhibition of colony formation in BSO-treated human U-87 MG cells at 0.3 to 10 uM measured after 10 to 14 days by crystal violet staining based assay; type: functional, cell-based; conditions: U-87MG ATCC, dose microM 0.3-10, time day 10-14; in short: as §4
[19] = target: T1, Protein disulfide-isomerase; experiment: Binding affinity to recombinant human wild-type N-terminal His-tagged PDIA1 expressed in Escherichia coli strain BL21(DE3) assessed as adduct formation at 100 uM measured after 30 mins in presence of DTT by Q-TOF MS analysis
In short: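 Recombinant PDI at 10 μM incubated 30 min with 100 μM compound and 100 μM DTT before injection; adducts detected by quadrupole time-of-flight mass spectrometry.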

[20] = species on record: Homo sapiens; experiment: Binding affinity to recombinant human wild-type N-terminal His-tagged PDIA1 C53S mutant expressed in Escherichia coli strain BL21(DE3) assessed as adduct formation at 100 uM measured after 30 mins in presence of DTT by Q-TOF MS analysis
[21] = target: T1, Protein disulfide-isomerase; experiment: Inhibition of recombinant human wild-type N-terminal His-tagged PDIA1 expressed in Escherichia coli strain BL21(DE3) at 1.1 to 90 uM using bovine insulin as substrate preincubated for 1 hr followed by substrate addition in presence of glutathione; conditions: dose microM 1.1-90, time 1.0 hrs
[22] = system: U-87 MG; experiment: Inhibition of colony formation in BSO-treated human U-87 MG cells at 0.3 to 30 uM measured after 10 to 14 days by crystal violet staining based assay; type: functional, cell-based; conditions: U-87MG ATCC, dose microM 0.3-30, time day 10-14; in short: as §4
[23] = target: T1, Protein disulfide-isomerase; experiment: Binding affinity to recombinant human wild-type N-terminal His-tagged PDIA1 expressed in Escherichia coli strain BL21(DE3) at 20 uM measured after 24 hrs in presence of BSA by SDS PAGE analysis
[24] = target: T2, Albumin (Bos taurus, UniProt P02769); experiment: Binding affinity to fetal bovine serum albumin at 20 uM measured after overnight incubation in presence of cell free DMEM medium by gel based assay; type: ADME; conditions: cattle
[25] = Drug uptake in human A 172 cell nucleus at 10 uM measured after 24 hrs by PDI antibody/DAPI staining based confocal microscopic analysis; type: ADME, subcellular; conditions: a 172, 24 h
[26] = target: T2, Albumin; experiment: Binding affinity to BSA at 100 uM measured after overnight incubation by coomassie staining GFP channel based Western blot assay; type: ADME, cell-free; conditions: cattle, serum
[27] = Drug uptake in human A 172 cell endoplasmic reticulum at 10 uM measured after 24 hrs by PDI antibody/DAPI staining based confocal microscopic analysis; type: ADME, subcellular; conditions: a 172, 24 h
[28] = target: T1, Protein disulfide-isomerase; experiment: Binding affinity to PDIA1 in human U-87 MG cells at 5 uM measured after 24 hrs in presence of DTT by coomassie staining GFP channel based Western blot assay; type: cell-based
[29] = target: T1, Protein disulfide-isomerase; experiment: Binding affinity to PDIA1 in human U-87 MG cell lysates at 5 uM measured after 24 hrs by PAGE analysis; type: subcellular
[30] = Drug uptake in human A 172 cell cytoplasm at 10 uM measured after 24 hrs by PDI antibody/DAPI staining based confocal microscopic analysis; type: ADME, subcellular; conditions: a 172, 24 h
[31] = target: T1, Protein disulfide-isomerase; experiment: Binding affinity to PDIA1 in human U-87 MG cells at 40 uM measured after 24 hrs in presence of fetal bovine serum by Western blot analysis; type: cell-based
[32] = target: T2, Albumin; experiment: Binding affinity to fetal bovine serum albumin at 40 uM measured after 24 hrs in presence of human U-87 MG cells by Western blot analysis; type: ADME, cell-free; conditions: cattle
[33] = target: T1, Protein disulfide-isomerase; experiment: Binding affinity to PDIA1 in human U-87 MG cells at 10 uM measured after 24 hrs in absence of fetal bovine serum by coomassie staining GFP channel based assay; type: cell-based
[34] = target: T1, Protein disulfide-isomerase; experiment: Inhibition of recombinant human wild-type N-terminal His-tagged PDIA1 expressed in Escherichia coli strain BL21(DE3) at 10 to 40 uM using bovine insulin as substrate preincubated for 1 hr followed by substrate addition; conditions: dose microM 10-40, time 1.0 hrs

T2 sequence (P02769 whole entry): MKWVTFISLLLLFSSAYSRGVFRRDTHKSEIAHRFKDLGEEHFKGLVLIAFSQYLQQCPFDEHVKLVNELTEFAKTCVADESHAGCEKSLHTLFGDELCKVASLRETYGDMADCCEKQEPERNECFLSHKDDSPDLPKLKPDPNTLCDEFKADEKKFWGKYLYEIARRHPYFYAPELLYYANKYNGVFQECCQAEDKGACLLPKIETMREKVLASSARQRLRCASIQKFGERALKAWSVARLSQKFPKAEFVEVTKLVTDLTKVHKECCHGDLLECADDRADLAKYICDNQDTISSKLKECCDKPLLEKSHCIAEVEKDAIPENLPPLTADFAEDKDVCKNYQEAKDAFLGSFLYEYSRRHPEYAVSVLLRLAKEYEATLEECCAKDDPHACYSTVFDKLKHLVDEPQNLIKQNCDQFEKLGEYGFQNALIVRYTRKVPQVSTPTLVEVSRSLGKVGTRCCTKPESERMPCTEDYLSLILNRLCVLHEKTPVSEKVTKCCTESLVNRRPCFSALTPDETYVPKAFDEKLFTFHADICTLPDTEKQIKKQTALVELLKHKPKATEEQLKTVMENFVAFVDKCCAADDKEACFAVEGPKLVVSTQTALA
Protein disulfide-isomerase (Homo sapiens), P07237 [H256A], sequence (P07237 whole entry H256A): as the sequence (P07237 whole entry) above, with H256A counted along it

C#CC(=O)N(c1ccc(OC)cc1OC)C(C(=O)NCC(=O)OCC)c1cccs1 (centres undefined)
Ratio [1]: 2 10^2/M/s
inhibition [2]: inactive
ΔTm [3]: 0.18 °C
inhibition [4]: inactive

COc1ccc(C(c2cc3c(cc2O)OCO3)N2CCOCC2)cc1OC (centres undefined)
Ratio [1]: 2.6 10^3/M/s
inhibition [5]: Active
inhibition [2]: inactive
ΔTm [3]: -0.36 °C
inhibition of growth at 30 µM [6]: > 40%
IC50 [7]: 18300 nM
IC50 [8]: 300 nM
inhibition [9]: Active
inhibition of growth at 30 µM [10]: > 40%
inhibition [11]: Active
inhibition [4]: inactive
inhibition [12]: 50%
inhibition [13]: inactive
inhibition [14]: Active
inhibition [15]: Active

Oc1cc2c(cc1C(c1ccc(F)cc1)N1CCCCC1)CCC2 (centres undefined)
IC50 [8]: > 30000 nM
inhibition [11]: inactive
Activity [16]: inactive

CN(C)c1ccc(C(Nc2ncccn2)c2cc3c(cc2O)OCO3)cc1 (centres undefined)
inhibition [17]: 88%
inhibition [4]: 64%

Oc1c(C(Nc2ccccn2)c2ccc(Cl)cc2)ccc2cccnc12 (centres undefined)
inhibition [5]: Active
inhibition [2]: inactive
ΔTm [3]: -0.05 °C
inhibition of growth at 30 µM [6]: > 40%
inhibition [18]: Active
IC50 [7]: 10600 nM
IC50 [8]: 170 nM
inhibition [9]: inactive
inhibition of growth at 30 µM [10]: > 40%
inhibition [4]: inactive
inhibition [12]: 50%
inhibition [13]: inactive
inhibition [14]: Active

COC(=O)C1(C)c2[nH]c3ccccc3c2CCN1C(=O)CCl (centres undefined)
Ratio [1]: 1.7 10^2/M/s

COc1cccc(C(c2cc3c(cc2O)OCO3)N2CCOCC2)c1OC (centres undefined)
IC50 [7]: 32000 nM
Activity [19]: Active
IC50 [8]: 1060 nM
inhibition [9]: inactive
inhibition of growth at 30 µM [10]: 66%
fold change (FC) [16]: 2

COc1cccc(C(c2ccc3cccnc3c2O)N2CCOCC2)c1OC (centres undefined)
IC50 [7]: 33000 nM
IC50 [8]: 390 nM
inhibition of growth at 30 µM [10]: 74%

Oc1c(C(c2ccc(F)cc2)N2CCN(C(c3ccc(F)cc3)c3ccc4cncnc4c3O)CC2)ccc2cncnc12 (centres undefined)
Activity [19]: Active
Activity [20]: Active
inhibition [21]: Active
inhibition [22]: Active

Oc1c(C(c2ccc(F)cc2)N2CCNCC2)ccc2cncnc12 (centres undefined)
Activity [19]: Active
IC50 [8]: 1200 nM
inhibition [17]: 100%
Activity [20]: Active
inhibition [4]: 44%
inhibition [22]: inactive

CC1=CC(C)=[N+]2C1=C(c1ccc(C(=O)NCCNC(=O)c3ccc(C(c4cc5c(cc4O)OCO5)N4CCCCC4)cc3)cc1)c1c(C)cc(C)n1[B-]2(F)F (centres undefined)
Activity [23]: Active
Activity [24]: Active
Drug uptake [25]: Active
IC50 [8]: 1370 nM
Activity [26]: Not Active
Drug uptake [27]: Active
Activity [28]: inactive
Activity [29]: Active
Drug uptake [30]: Active

N#Cc1cccc(/C=C/C(=O)c2ccc(O)cc2)c1
inhibition [2]: inactive
ΔTm [3]: 1.55 °C
inhibition [4]: inactive
inhibition [13]: Active

Oc1c(C(c2ccc(F)cc2)N2CCCCC2)ccc2cccnc12 (centres undefined)
IC50 [7]: 37000 nM
IC50 [8]: 690 nM
inhibition of growth at 30 µM [10]: 54%

CC1=CC(C)=[N+]2C1=C(c1ccc(NC(=O)c3ccc(C(c4cc5c(cc4O)OCO5)N4CCCCC4)cc3)cc1)c1c(C)cc(C)n1[B-]2(F)F (centres undefined)
Activity [23]: Active
Activity [31]: inactive
Activity [24]: Active
Drug uptake [25]: Active
Activity [32]: Active
Drug uptake [27]: Active
Activity [33]: inactive
inhibition [34]: inactive
Drug uptake [30]: Active

Cc1ccnc(NC(c2cccc(F)c2)c2ccc3cccnc3c2O)c1 (centres undefined)
IC50 [7]: 9200 nM
IC50 [8]: 350 nM
